Published values collected from several papers.
Lines come from different studies, so protocols differ.
Organism: Pseudomonas aeruginosa
Effect on: microbial growth

| SMILES | assay | system | conditions | MIC |
| --- | --- | --- | --- | --- |
| CC(C)Oc1c(NC(=O)c2ccc(NC(=O)[C@H](CC(N)=O)NC(=O)c3ccc(NC(=O)c4ccc(C#N)nc4)cc3)cc2)ccc(C(=O)Nc2ccc(C(=O)O)cc2)c1O |  | PA14 |  | > 64 µg/mL |
| CC(C)Nc1nc(Cl)c2c(c1O)C(=O)C1=C(O)[C@]3(O)C(=O)C(C(N)=O)=C(O)[C@@H](N(C)C)[C@@H]3C[C@@H]1C2.Cl.Cl.Cl | broth dilution | ATCC27853 |  | > 32 µg/mL |
| Fc1ccccc1NCc1ccc(Oc2ccccn2)cc1 |  |  |  | > 25 µg/mL |
| CC1(C)SC2C(NC(=O)C(NC(=O)C3=C(O)C(Cc4ccsc4)NC3=O)c3ccccc3)C(=O)N2C1C(=O)O (stereo not shown) |  |  |  | 25 µg/mL |
| C=CCOc1c(C)c(O)c(C(=O)/C=C/c2ccccc2)c(OC)c1C | broth dilution | ATCC27853 |  | 5000 µg/mL |
| CC(C)Oc1c(NC(=O)c2ccc(NC(=O)[C@H](CC(N)=O)NC(=O)c3ccc(NC(=O)C(C)Sc4ccc(C#N)cc4)cc3)cc2)ccc(C(=O)Nc2ccc(C(=O)O)cc2)c1O (stereo partly shown) |  | PA14 |  | > 64 µg/mL |
| C[C@H]1COc2c(N3CCN(C)CC3)c(F)cc3c(=O)c(C(=O)O)cn1c23 | agar dilution | PAO1 |  | 4 µg/mL |
| CC(C)Oc1c(NC(=O)c2ccc(NC(=O)[C@H](CC(N)=O)NC(=O)c3ccc(NC(=O)c4ccc(S(C)(=O)=O)cc4)cc3)cc2)ccc(C(=O)Nc2ccc(C(=O)O)cc2)c1O |  | PA14 |  | > 64 µg/mL |
| Cc1ccc(C)n1-c1ccc(-c2nnc(-c3c(Cl)cccc3Cl)[nH]2)cc1 | broth dilution | ATCC10145 | 18 h | 62.5 µg/mL |
| CCCCCCC/C=C/C(=O)N1C(=O)/C(=C(/C)O)C(=O)C1CO (stereo not shown) |  | PA01 |  | > 200 µg/mL |
| CN(C)[C@@H]1C(O)=C(C(N)=O)C(=O)[C@@]2(O)C(O)=C3C(=O)c4c(cc5ccc(CN6CCCCC6)cc5c4O)C[C@H]3C[C@@H]12 | broth dilution | ATCC27853 |  | 32 µg/mL |
| O=C(CCCCCCCCCC[P+](c1ccccc1)(c1ccccc1)c1ccccc1)Nc1ccc(O)c(O)c1.[Br-] | broth dilution | ATCC27853 | 18 h | > 32 µg/mL |
| O=C1NN=C(N=Cc2ccccc2)C1=NNn1c(-c2ccccc2)nc2ccccc2c1=O | broth dilution |  | 24 h | 114 µM |
| O=[N+]([O-])c1ccc(-c2nc3cc(F)ccc3[nH]2)o1 | broth dilution | ATCC27853 |  | > 64 µg/mL |
| CCCCCCC#Cc1cncc(-c2nnc(SCc3ccc(Cl)c(F)c3)n2C)c1 |  |  |  | ≥ 20 µg/mL |
| CC(C)Oc1c(N)ccc(C(=O)Nc2ccc(C(=O)N[C@@H](CC(N)=O)C(=O)Nc3ccc(C(=O)Nc4ccc(C(=O)Nc5ccc(C(=O)O)cc5)c(O)c4OC(C)C)cc3)cc2)c1O |  | PA14 |  | 32 µg/mL |
| CCCCCCCC(=O)Oc1c(C)c(O)c(C(=O)/C=C/c2ccccc2)c(OC)c1C | broth dilution | ATCC27853 |  | 5000 µg/mL |
| NC1CCCCc2c1[nH]c1ccc(Br)cc21 (stereo not shown) | broth dilution | PAO1 | 18 h | 128 µg/mL |
| CN(C)Cc1ccc2cc3c(c(O)c2c1)C(=O)C1=C(O)[C@]2(O)C(=O)C(C(N)=O)=C(O)[C@@H](N(C)C)[C@@H]2C[C@@H]1C3 | broth dilution | ATCC27853 |  | 32 µg/mL |

| SMILES | assay | system | conditions | MIC |
| --- | --- | --- | --- | --- |
| CC(C)Oc1c(NC(=O)c2ccc(NC(=O)[C@H](CC(N)=O)NC(=O)c3ccc(NC(=O)c4ccc(NC(=O)c5ccc([N+](=O)[O-])cc5)cc4)cc3)cc2)ccc(C(=O)Nc2ccc(C(=O)O)cc2)c1O |  | PA14 |  | > 64 µg/mL |
| Cc1cccc(NCc2ccc(Oc3ccccn3)cc2)c1 |  |  |  | > 25 µg/mL |
| O=c1c(O)c(-c2ccc(O)c(O)c2)oc2cc(O)cc(O)c12 | broth dilution | PAO1 |  | 256 µg/mL |
| Cc1ccc(C)n1-c1ccc(-c2nnc(-c3ccccc3Cl)[nH]2)cc1 | broth dilution | ATCC10145 | 18 h | 250 µg/mL |
| CCCCCCC/C=C/C(=O)N1C(=O)/C(=C(/C)O)C(=O)C1Cc1ccc(O)cc1 (stereo not shown) |  | PA01 |  | > 200 µg/mL |
| O=C(Nc1ccc2c(c1)OC(F)(F)O2)Nc1ccc(Cl)c(C(F)(F)F)c1 |  | DSM19882 |  | > 100 µM |
| O=C(CCCCCC[P+](c1ccccc1)(c1ccccc1)c1ccccc1)Nc1ccc(O)c(O)c1.[Br-] | broth dilution | ATCC27853 | 18 h | > 32 µg/mL |
| CN(C)c1nc(NC(=O)CNC(C)(C)C)c(O)c2c1C[C@H]1C[C@H]3[C@H](N(C)C)C(O)=C(C(N)=O)C(=O)[C@@]3(O)C(O)=C1C2=O.Cl | broth dilution | ATCC27853 |  | > 32 µg/mL |
| CC(C)Oc1c(NC(=O)c2ccc(NC(=O)[C@H](CC(N)=O)NC(=O)c3ccc(NC(=O)c4ccc(C5(C(F)(F)F)N=N5)cc4)cc3)cc2)ccc(C(=O)Nc2ccc(C(=O)O)cc2)c1O |  | PA14 |  | > 64 µg/mL |
| CC(=O)NCN1N=C(C)C(=NNn2c(-c3ccccc3)nc3ccccc3c2=O)C1=O | broth dilution |  | 24 h | 59.9 µM |
| Clc1ccc(Cn2c(-c3ccc(Cl)cc3)nc3ccccc32)cc1 | broth dilution | ATCC27853 |  | 256 µg/mL |
| COc1c(C)c(OC(C)=O)c(C)c(OC(C)=O)c1C(=O)/C=C/c1ccccc1 | broth dilution | ATCC27853 |  | 5000 µg/mL |
| Cc1ccc2nc(-c3ccc(Cl)cc3)n(Cc3ccccc3Cl)c2c1 | broth dilution | ATCC27853 |  | 512 µg/mL |
| CC(C)Oc1c(NC(=O)c2ccc(NC(=O)[C@H](CC(N)=O)NC(=O)c3ccc(NC(=O)c4ccccc4[N+](=O)[O-])cc3)cc2)ccc(C(=O)Nc2ccc(C(=O)O)cc2)c1O |  | PA14 |  | > 64 µg/mL |
| CC1NC(=O)C(C(=O)NC(C(=O)NC2C(=O)N3C2SC(C)(C)C3C(=O)O)c2ccccc2)=C1O (stereo not shown) |  |  |  | 50 µg/mL |
| NC[C@H]1O[C@H](O[C@H]2[C@H](O)[C@@H](O[C@H]3O[C@H](CO)[C@@H](O)[C@H](N)[C@H]3O)[C@H](N)C[C@@H]2N)[C@H](N)C[C@@H]1O | broth dilution | CMCC10104 |  | 26.7 µM |
| CC(C)OCCNc1nc(Cl)c2c(c1O)C(=O)C1=C(O)[C@]3(O)C(=O)C(C(N)=O)=C(O)[C@@H](N(C)C)[C@@H]3C[C@@H]1C2.Cl.Cl.Cl | broth dilution | ATCC27853 |  | > 32 µg/mL |
| C/C(=C\c1ccc(C#N)cc1)C(=O)Nc1ccc(C(=O)N[C@@H](CC(N)=O)C(=O)Nc2ccc(C(=O)Nc3ccc(C(=O)Nc4ccc(C(=O)O)cc4)c(O)c3OC(C)C)cc2)cc1 |  | PA14 |  | 1 µg/mL |
